CASP6 VEID inh = caspase-6 (human) enzyme inhibition. P55212. purified caspase-6, Z-VEID-R110 cleavage fluorescence. inhibition, % at 12.5 µM. 0.53% of 350,000 active. AID 686996;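 active means mean inhibition across replicates at least about 35%, with every replicate also reaching that limit, limit read from the data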;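 further: 0% = median of neutral control wells and 100% = no fluorescence left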
NSD2 inh = NSD2 (human) methyltransferase inhibition; O96028; inhibition, % at 12.5 µM; NSD2 peptide methylation, AlphaScreen, 120 min; 0.54% of 310,000 active; AID 743445
DNMT1 block = blocks human DNA methyltransferase DNMT1. P26358. DNMT1 molecular beacon, Hinp1I cleavage, fluorescence. inhibition (reported as % activation of signal), % at 10 µM. 0.83% of 360,000 active. AID 588458
Target sequence (P26358 504-1616 limits assumed): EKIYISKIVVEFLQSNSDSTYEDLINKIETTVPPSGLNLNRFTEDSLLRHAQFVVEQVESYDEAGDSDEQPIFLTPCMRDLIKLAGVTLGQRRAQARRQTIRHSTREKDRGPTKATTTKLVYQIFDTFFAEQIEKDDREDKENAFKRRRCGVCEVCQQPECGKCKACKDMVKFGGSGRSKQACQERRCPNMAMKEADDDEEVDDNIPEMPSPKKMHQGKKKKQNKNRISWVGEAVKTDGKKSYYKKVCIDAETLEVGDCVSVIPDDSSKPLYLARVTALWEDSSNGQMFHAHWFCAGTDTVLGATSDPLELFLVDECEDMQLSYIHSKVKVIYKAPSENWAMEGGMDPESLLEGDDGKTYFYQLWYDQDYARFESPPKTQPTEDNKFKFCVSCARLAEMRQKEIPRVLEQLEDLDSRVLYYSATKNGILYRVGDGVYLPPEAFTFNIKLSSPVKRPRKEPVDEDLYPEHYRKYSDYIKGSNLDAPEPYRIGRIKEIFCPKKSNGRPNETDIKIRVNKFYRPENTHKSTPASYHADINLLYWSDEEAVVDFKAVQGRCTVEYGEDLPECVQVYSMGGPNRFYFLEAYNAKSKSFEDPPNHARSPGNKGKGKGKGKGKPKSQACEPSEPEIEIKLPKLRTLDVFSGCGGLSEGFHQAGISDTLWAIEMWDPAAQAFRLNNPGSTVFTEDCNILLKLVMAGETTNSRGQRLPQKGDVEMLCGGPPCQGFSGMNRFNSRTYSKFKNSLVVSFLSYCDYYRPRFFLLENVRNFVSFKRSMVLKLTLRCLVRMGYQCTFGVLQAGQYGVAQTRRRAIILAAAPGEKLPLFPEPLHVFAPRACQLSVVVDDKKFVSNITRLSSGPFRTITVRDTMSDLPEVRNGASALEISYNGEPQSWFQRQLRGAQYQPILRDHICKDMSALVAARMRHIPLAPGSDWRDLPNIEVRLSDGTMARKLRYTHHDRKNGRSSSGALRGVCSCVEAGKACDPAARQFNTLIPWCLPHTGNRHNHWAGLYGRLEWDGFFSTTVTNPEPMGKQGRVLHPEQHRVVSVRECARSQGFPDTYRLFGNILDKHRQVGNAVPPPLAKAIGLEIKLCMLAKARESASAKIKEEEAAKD
HCV NS3 hel inh = inhibitors of Hepatitis C virus NS3 helicase; NS3 helicase DNA unwinding, Cy5 molecular beacon fluorescence; AID 1800; inhibition, % at 10.9 µM; 0.56% of 290,000 active;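 active means inhibition above the mean of all tested compounds plus 3 SD, set per campaign, cut at about 35% in these data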;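 further: 0% = DMSO wells and 100% = thioflavine S control wells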
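Assay system – hepatitis C virus NS3 helicase domain fragment enzyme · Buffer or medium – MOPS pH 6.5, MgCl2, DTT, Tween20, BSA · Reagent – Cy5/quencher beacon DNA duplex and ATP to start · Compound – single 10.9 µM dose · Timing – 1 h at 25 °C · Technique – Cy5 beacon fluorescence read at start and 1 h · Measure – % inhibition of unwinding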
Beacon interf DR = beacon fluorescence artifact, dose response counter-screen. molecular beacon fluorescence, spectral interference counter-screen. IC50, µM. 200 tested, under 10 active. shares compounds with DNMT1 block. AID 602382; call rule not given here
DNMT1 inh conf = confirmation of human DNMT1 inhibitors; 8% of 2,300 active; AID 602385; shares compounds with DNMT1 block; DNMT1 molecular beacon HinP1I cleavage, fluorescence; inhibition, % at 10 µM;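 active means average inhibition of at least 30% in the single-concentration confirmation test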
Beacon interf = shows spectral interference in the DNMT1 beacon assay; shares compounds with DNMT1 block; activation (fluorescence interference), % at 10 µM; AID 602387; 1% of 2,300 active; DNMT1 molecular beacon spectral interference counterscreen, fluorescence 485/520;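 active means activation of at least 30% at 10 µM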;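 further: DNMT1 catalytic domain with a HinP1I cleavage step and a FAM/dabcyl DNA beacon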
The depositor's hits bear a star; . = not tested or not shown. A selection: hits, their analogues and other compounds. The true share with any hit is near 1.5%. Unless noted, no stated cut-off is given here; in the data, active means inhibition above about 50%; inactive means the rest.

SMILES	CASP6 VEID inh	NSD2 inh	DNMT1 block	HCV NS3 hel inh	DNMT1 inh conf	Beacon interf	others
CCOC(=O)N1CCN(Cc2nc(CC3CC3)no2)CC1	-3	1	82*	4	3	3
COc1ccc(NC(=O)CCn2c(=S)[nH]c3ccccc3c2=O)cc1Cl	0	1	54*	.	3	6
CC(=O)N1[C@H](CO)[C@@H](c2ccccc2)C12CN(C(=O)c1ccccc1)C2	-1	.	.	.	.	.
N#C/C(=C\c1ccc(OC(=O)c2ccc(Cl)s2)cc1)c1nc2ccccc2[nH]1	.	.	83*	10	7	-5
COc1cc(/C=N/N2CCN(C3c4ccccc4-c4ccccc43)CC2)cc(OC)c1O	.	0	-5	-24	.	.
C=CCn1c(=NC(=O)C2CCCCC2)sc2cc(NC(C)=O)ccc21	-3	.	51*	6	0	-3
CCC(=O)N1C[C@H](O)COC[C@@H]2O[C@H](CC(=O)N3CCCCC3)CC[C@H]21	0	.	.	.	.	.
O=C1N=C(N2CCOCC2)SC1=Cc1ccco1	9	1	81*	.	4	5
O=C(C[C@H]1C[C@H]2c3cc(NC(=O)c4ccc5c(c4)OCO5)ccc3O[C@H]2[C@@H](CO)O1)NCc1ccccn1	0	.	.	.	.	.
Cc1ccccc1Nc1nnc(SCC(=O)NC(=O)NCc2ccco2)s1	.	.	90*	18	2	1
N#C[C@H]1[C@H](c2ccccc2C2=CCCCC2)[C@@H](CO)N1C(=O)c1cccc(F)c1	-4	.	.	.	.	.
N#C/C(=C\c1ccc(OC(=O)c2ccc(Br)s2)cc1)c1nc2ccccc2[nH]1	.	.	82*	-3	5	-6
COc1cccc(C2c3c(-c4cc(Cl)c(C)cc4O)n[nH]c3C(=O)N2Cc2cccnc2)c1 (stereo not drawn)	.	3	98*	1	2	4
CCNC(=O)C[C@@H]1CC[C@H]2[C@@H](COc3ccc(NS(C)(=O)=O)cc3C(=O)N2C)O1	3	.	.	.	.	.
CCCc1cc(=O)oc2cc(OCC(=O)NC(Cc3ccc(Cl)cc3)C(=O)O)ccc12 (stereo not drawn)	2	.	-2	5	.	.
CC(/C=N\NC(=O)c1cc(C)oc1C)=C\c1ccccc1	.	0	72*	-2	4	4
CCCN1C[C@@H](C)[C@@H](OC)CN(C)C(=O)c2ccc(NC(=O)CC(F)(F)F)cc2OC[C@@H]1C	2	.	.	.	.	.
C[C@@H]1CN([C@@H](C)CO)C(=O)c2cc(NC(=O)C3CC3)ccc2O[C@H]1CN(C)S(=O)(=O)c1cn(C)cn1	1	.	.	.	.	.
Cc1noc(C)c1S(=O)(=O)Nc1ccc2c(c1)C(=O)N([C@@H](C)CO)C[C@@H](C)[C@H](CN(C)C(=O)c1ccccc1)OCCCC[C@H](C)O2	0	.	.	.	.	.
CS(=O)(=O)Nc1ccc(C(=O)NC2CCCC2)cc1	.	-2	80*	0	1	3
CCCc1c(C(=O)N/N=C/C=C/c2ccccc2)nnn1-c1nonc1N	-1	-1	51*	.	2	6
O=C(O)c1cccc(-n2cccc2/C=C2/NC(=O)N(c3cccc(Cl)c3)C2=O)c1	72*	18	97*	32	25	4
CC(=O)OC[C@]1(OC(C)=O)C[C@@]23CC[C@H]4[C@@](C)(CCC[C@@]4(C)C(=O)O)[C@@H]2CC[C@@H]1C3	2	.	7	17	.	.
Cc1ccc(/C=C/C(=O)NCc2ccccn2)o1	.	1	67*	26	6	1
C[C@H](CO)N1C[C@H](C)[C@@H](CN(C)C(=O)c2ccccc2)Oc2ncc(C3=CCCCC3)cc2C1=O	-2	.	.	.	.	.
SMILES	CASP6 VEID inh	NSD2 inh	DNMT1 block	HCV NS3 hel inh	DNMT1 inh conf	Beacon interf	others
COc1cccc(NC(=O)c2ccc3c(c2)OCO3)c1	1	-2	-14	3	.	.
CCOc1ccc(NC(=O)c2cccc(-n3cccc3)c2)cc1S(=O)(=O)N1CCOCC1	6	11	102*	.	81*	-3	Beacon interf DR=>99
O=C(N/N=C/C=C/c1ccccc1)c1cc2c(ccc3ccccc32)o1	.	12	94*	5	6	2
Cc1noc(C)c1NC(=O)N(C)C[C@H]1OCCCC[C@@H](C)Oc2ccc(NS(=O)(=O)c3ccc(Cl)cc3)cc2C(=O)N([C@@H](C)CO)C[C@@H]1C	5	.	.	.	.	.
O=c1c2ccc(F)cc2sn1-c1ccccc1	0	.	-1	.	.	.
O=C(CCN1C(=O)/C(=C\C=C\c2ccccc2)SC1=S)Nc1ccccc1C(=O)O	45*	31	75*	0	13	-1
CC(=O)c1ccc(NC(=O)CSc2nnc(-c3ccco3)c(-c3ccco3)n2)cc1	33	29	47	35	.	.
CCN(C(=O)COC(=O)/C=C/c1ccco1)C1CCCCC1	57*	10	75*	.	6	3
COc1ccc(C(=O)N/N=C\C(C)=C\c2ccccc2)cc1OC	6	-1	-5	.	.	.
COc1ccc2[nH]c(C(=O)NCc3ccccc3)c(C)c2c1	2	-4	70*	-1	-2	4
O=C([C@H]1[C@H](CO)[C@H]2Cn3c(ccc(C4=CCCC4)c3=O)[C@H]2N1Cc1nccs1)N1CCCCC1	1	.	.	.	.	.
O=c1c(Cl)c(N/N=C/c2ccc(Br)cc2)cnn1-c1ccccc1	.	0	90*	-2	3	-1
CCN(CC(=O)Nc1c(F)cccc1F)C(=O)CCc1nc2sc3c(c2c(=O)[nH]1)CCCC3	33	2	54*	.	5	2
CCOC(=O)C1=C(C)NC(C)=C(C(=O)OCC)C1C(=O)OCC(=O)NCc1ccccc1	3	-2	2	.	.	.
Clc1ccccc1-c1ccc(/C=N/Nc2nncc(-c3ccccc3)n2)o1	1	1	69*	-6	-1	-5
COc1cc(NCCCCCCCN)c2ncccc2c1	.	.	40	-11	.	.
Cc1noc(C)c1NC(=O)N(C)C[C@@H]1OCCCC[C@@H](C)Oc2ccc(NC(=O)NC3CCCCC3)cc2C(=O)N([C@H](C)CO)C[C@@H]1C	-1	.	.	.	.	.
COCCN1C(=O)C(=O)/C(=C(/O)c2cccc(OC)c2)C1c1ccco1 (stereo not drawn)	.	0	75*	-6	7	4
C[C@@H]1CN([C@H](C)CO)C(=O)c2cccc(NC(=O)Nc3ccc(C(F)(F)F)cc3)c2O[C@H]1CN(C)Cc1ccc2c(c1)OCO2	0	.	.	.	.	.
COC(=O)Cn1c(=NC(=O)c2sc3ccccc3c2Cl)sc2cc(S(N)(=O)=O)ccc21	-7	-2	66*	4	3	-10
N#CCSc1nnc(-c2ccc(F)cc2)n1N	1	-2	92*	2	5	4
COc1ccc2cc3c(N)nn(C(=O)Cc4ccc(Cl)cc4)c3nc2c1	-5	.	69*	3	0	1
C#Cc1ccc([C@@H]2C=C(C(=O)NCc3ccccc3)O[C@H](OCCCCO)C2)cc1	0	.	54*	.	3	3
O=C(CSc1nc2ccccc2c(=O)n1-c1ccccc1)N1CCc2ccccc21	.	-3	53*	1	-2	-10
CC1CCc2c(sc3ncn(CCO)c(=O)c23)C1 (stereo not drawn)	1	-2	-3	0	.	.
Cc1cccc(S(=O)(=O)N[C@@H]2CC[C@H](CCNC(=O)c3cnccn3)O[C@H]2CO)c1	2	.	.	.	.	.
COC(=O)c1sccc1NC(=O)Cc1ccc(OC)cc1	2	-3	92*	8	4	13

Screening results deposited in PubChem by several laboratories.
